The EternaBench riboswitch data

System: MS2 coat protein
Assay: apparent Kd, MS2 coat protein; higher = weaker binding; RNA-MaP array; FMN 200 µM where present
How it was run: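 Stalled E. coli RNA polymerase produced the designs on Illumina sequencing-chip clusters. SNAP-549-labelled MS2 coat protein was added from 0.7 or 1.5 nM, doubling to 3 µM, without and then with constant ligand, in 100 mM Tris-HCl pH 7.5, 80 mM KCl, 4 mM MgCl2, BSA, DTT, yeast tRNA and Tween-20. The apparent Kd is the median of filtered per-cluster fits of green signal normalised to red-channel RNA signal and control-cluster median Fmax.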

[1] = designed as: OFF switch for flavin mononucleotide, no ligand
[2] = ligand present: flavin mononucleotide, designed as: OFF switch for flavin mononucleotide
[3] = designed as: ON switch for flavin mononucleotide, no ligand
[4] = ligand present: flavin mononucleotide, designed as: ON switch for flavin mononucleotide

| Sequence | apparent Kd [1] [nM] | apparent Kd [2] [nM] | apparent Kd [3] [nM] | apparent Kd [4] [nM] |
| --- | --- | --- | --- | --- |
| GUGUACAGAGGAUAUACUUAUGGAGUCACGAAAGUGGCUUCACAUGAGGAUCACCCAUGUAGAAGGCUGUACAC | 28.1 | 31.1 |  |  |
| GUGUACAGAGGAUAUAUAUGAGCAUGGAAACAUGCAUCUUCACAUGAGGAUCACCCAUGUAGAAGGCUGUACAC | 15.7 | 49.2 |  |  |
| GUGUACGUAGGAUAUGCUGGAAUCUAGCGAAGCUAGGUUCCACAUGAGGAUCACCCAUGUAGAAGGGCGUACAC | 182 | 47.1 |  |  |
| GUGUAGAUAGGAUAUGCAUAGAGCUUACGAAAGUAGGCUCUACAUGAGGAUCACCCAUGUAGAAGGGUCUACAC | 27.9 | 21.2 |  |  |
| GUGUAGUCAGGAUAUACAUAGGAAGAUAAUAUAAUAUAAGUACAUGAGGAUCACCCAUGUAGAAGGGACAGUGU | 38.5 | 53.8 |  |  |
| GUGUGAUUAAGAGGAUAUAUACAACAUGAGGAUCACCCAUGUACCCGUGUAGUAGAAGGUUUGUUUUUAUAUAAUAUUAUAAUU |  |  | 29.9 | 24.8 |
| GUUAAGGUAGGAUAUACGAUAAUAUAGGGUAGAUAUAUAACACAUGAGGAUCACCCAUGUAGAAGGACCAAUUG | 30.2 | 85.7 |  |  |
| GUUACAUGAGGAUCACCCAUGUAUGUGUGGGAGUAAGUGUCUUAGGAUAUCUAUCAUUGAAUUUAAGAGAAGGAAGAUUGUUGU |  |  | 113 | 126 |
| GUUACAUGAGGAUCACCCAUGUAUGUGUGGGAGUAAGUGUCUUAGGAUAUCUAUUAUUUAAUUUAAGAGAAGGAAGAUUGUUGU |  |  | 118 | 133 |
| GUUAGACAUGAGGAUCACCCAUGUGAGGAUAUGAUGCGAUCGUGCUGACAUGAUCGCAUCAGAAGGCACAUAUG | 133 | 190 |  |  |
| GUUAGACAUGAGGAUCACCCAUGUGAGGAUAUGAUGUGAAUAAAUAAUUAAUUAAGUAUCAGAAGGCACAUAUG | 129 | 149 |  |  |
| GUUAGUUAAGGAUAUACAGGGAGCUGCGGCGUCUCGCCGCAACAUGAGGAUCACCCAUGUAGAAGGUAGCCGUU | 76.4 | 121 |  |  |
| GUUCUGUUAGGAUAUUGGAAAUCCGUAGCUGUGGCGCGCUUCAAGAAGGAACAUGAGGAUCACCCAUGUGAAAU | 25 | 25.4 |  |  |
| GUUGAAGUCACAGGAUAUACGUCGUCUGUUGCCGUAGAAGGGUGAACUCAGCCUGACCGUGACAUGAGGAUCACCCAUGUGACC |  |  | 15.3 | 19.6 |
| GUUGGGUUUUUUUUUGGACGUUCAACAUGAGGAUCACCCAUGUAGGAUAUCGUUUGUUUUUUUUACGAGAAGGGCGUAUUUUUU | 9.65 | 8.01 |  |  |
| GUUGUGUAUGUAGGAUAUGCGAAGCAAAGCUUCGCAGAAGGACAUGAGGAUCACCCAUGUAUUGCGGUCUGCGUUCAGAUCGCU | 43.5 | 181 |  |  |
| GUUGUGUCAGGAUAUACGUUUGUUUUUUUUUUUGUUGUUUAGUAGAAGGGACAUGAGGAUCACCCAUGUUUGUU | 25.7 | 28.2 |  |  |
| GUUGUUUCUGAGGAUAUUAUUUUAUUCGAUUGAUAAGAAGGCAGUACAUGAGGAUCACCCAUGUGGGUAGUUUG | 94.2 | 172 |  |  |
| GUUUCACAUGAGGAUCACCCAUGUGAGGAUAUAGAUUUGUUAGUGGUGAUUGGUGGAUUUAGAAGGCGCGUGAU | 81.3 | 66.2 |  |  |

| Sequence | apparent Kd [1] [nM] | apparent Kd [2] [nM] | apparent Kd [3] [nM] | apparent Kd [4] [nM] |
| --- | --- | --- | --- | --- |
| GUUUCACAUGAGGAUCACCCAUGUGAGGAUAUGGUUUCGCUGGCCGUAGCCAGUGGAACCAGAAGGCGCAUGAU | 36.5 | 41.3 |  |  |
| GUUUCUAUAAGUUAUAUUUAACAGUCAGAAGGUGAUACUACGACAUGAGGAUCACCCAUGUAAUUCAAGGAUAUGAACUUAAUC |  |  | 1570 | 999 |
| GUUUGUUAUUAGAAGGUGCCGGCGAGAGCCGCAACAUGAGGAUCACCCAUGUGUCGGUGACGACGCAAGGAUAUGGUGGUGGAU |  |  | 308 | 140 |
| GUUUUCGCAUGAGGAUAUGCUCGCAAUUCAAGAGCAGAAGGUAUGUCUAUAGACAUGAGGAUCACCCAUGUAUUUAUCAUUGAA |  |  | 218 | 58.7 |
| GUUUUGAUAGGAUAUACAUGAGGAUCACCCAUGUCCCACCGGUUACCUAUGACCAUAUGUAGAAGGAUCGUUUG | 51.7 | 78.9 |  |  |
| GUUUUGGGAGGAUAUGCGUGGAUUAUUUUCGUAUGUUGUUUACAUGAGGAUCACCCAUGUAGAAGGUCUAGAGC | 39.7 | 133 |  |  |
| UAAAAACAUGAGGAUCACCCAUGUGAAAAUAUGGGAGGAUAUACAAAGACGAGAGUCAAAGUAGAAGGCCUAAAAU |  |  | 73.5 | 24.5 |
| UAAAAUAGUGUGAGGAUAUGCUGGUCCUUGGAUCAGCAGAAGGCACAUGAGGAUCACCCAUGUAGUUAAUUUUA | 40.5 | 218 |  |  |
| UAAAUUAACAAGAAGGCUAACAUGAGGAUCACCCAUGUUGUACAUGGAUAUAGAGGAUAUUGCUAAUAAUUUUUUAUCAUAAUU | 20.8 | 17.6 |  |  |
| UAAGACUAGCAUUGGUAUCUCCACAUGAGGAUCACCCAUGUCUAGGAUAUGAGCAGCAAAGCUGCUUAGAAGGAGACGCUAGUC | 8.47 | 12.6 |  |  |
| UAAGACUAGCAUUGGUAUCUCCACAUGAGGAUCACCCAUGUUUAGGAUAUGAGCAGCAAAGCUGCUUAGAAGGAGACGCUAGUC | 7.26 | 7.21 |  |  |
| UAAGGACAUGAGGAUCACCCAUGUGAGGAUAUGCUCUACGAACGUUUAUUUAUGAGAAGCAGAAGGCACAUUUU | 99.8 | 156 |  |  |
| UAAUAAAACGAUCGGCGAUCCAAACAUGAGGAUCACCCAUGUAGAAGGGACUCUACAAAGUAGAGUCAGGAUAUACGAGAUCGA | 11.9 | 208 |  |  |
| UAAUAAAACGAUCGGCGGUCCAUACAUGAGGAUCACCCAUGUAGAAGGGACUCUACAAAGUAGAGUCAGGAUAUACAAGAUCGA | 8.19 | 108 |  |  |
| UACAAUCUAUCUGAGGAUAUCAUGAUUAUAACAUGAGGAUCACCCAUGUGCAGGAAAACUGCAUAUGAGAAGGCAGAUAGAUUGU |  |  | 611 | 98 |
| UACACUACUGAGAAGGGAUACAUAUAAUUUUAGUCAGGAUAUCGAUACAGUGCAGCAUGAGGACAUGAGGAUCACCCAUGUAUU |  |  | 22.3 | 14.6 |
| UACAGACAUGAGGAUCACCCAUGUAAGGAUAUCGGUACCGAUGGUAUAAUCUACUCGGCGAGAAGGUACAGUGU | 23.1 | 26.7 |  |  |
| UACAGCUCGACAGGAUAUACAUCACUGCUUCGGCAGUGUAUCUUAAUAACAUGAGGAUCACCCAUGUAGAAGGGUCGAGCUGUA | 18.1 | 32.8 |  |  |
| UACGGACAUGAGGAUCACCCAUGUGAGGAUAUCGGUACCGAUAGCAUAAUAUAAUCGGCGAGAAGGCACAGCGU | 32.7 | 42.8 |  |  |

| Sequence | apparent Kd [1] [nM] | apparent Kd [2] [nM] | apparent Kd [3] [nM] | apparent Kd [4] [nM] |
| --- | --- | --- | --- | --- |
| UACGUACAGAAGAACUCCGGGUCCAGAAGGGACAUGAGGAUCACCCAUGUACCGUUGAUUGCUUGUCAGGAUAUGGACCCGGCC | 6.67 | 28 |  |  |
| UACUAUAAGGAGGAUAUCGUAUCGGAAACGAUACGAGAAGGCUUAACAUGAGGAUCACCCAUGUUCUUCAAUAA | 16.6 | 18.3 |  |  |
| UAGCAUUGCCUUUGGUAGUGCCUUACAUGAGGAUCACCCAUGUAGGAUAUGGUAGGCUUUGCUUACCAGAAGGACAUGGUAAUU | 52.9 | 259 |  |  |
| UAGGAGUACGUAGGAUAUGUAGGAUAUUCCUACAUGAGGAUCACCCAUGUUAGCAUGGAAGAAGGACAGAAGGACGUGCUCCUU |  |  | 1090 | 16.1 |
| UAGGGCGAGUUAUGUACAAGAUACAUGAGGAUCACCCAUGUGUAGGAUAUGACCCUCAUCGCUGGUCAGAAGGGCACGAGAAUC | 234 | 314 |  |  |
| UAGUAUCAACGAGGAUAUAAUAUGUUCAAUUUUUUAUAUUGUUUACAUGAGGAUCACCCAUGUUAUUAGAAGGCGUAUGGGAUU |  |  | 61.8 | 47.7 |
| UAGUGCGUUAGAGGAUAUUCUAAAUAAAAUAAUAAGACAUGAGGAUCACCCAUGUAUGUACAUGGGAAGAAGGCUGAUGUGCUA |  |  | 573 | 42.9 |
| UAUAAGAACGAAGGAUAUGGUUACAUGAGGAUCACCCAUGUAUUAAUAUUGAUCUAUUUUUAUAACCAGAAGGUCGAGAGUAAA | 27.4 | 39.7 |  |  |
| UAUAAGCUAGGAUAUACUAACGAAACUAAUGCAUAUAUAUAACAUGAGGAUCACCCAUGUAGAAGGAGCAGAAU | 25.5 | 23 |  |  |
| UAUAAUAUUAUAGGAUAUGGAUACGAUGCGUAUCCAGAAGGGUGAUUAUAAUAUAAUCUAUACAUGAGGAUCACCCAUGUUUAU |  |  | 301 | 121 |
| UAUACUUACGAAGGAUAUGGUUACAUGAGGAUCACCCAUGUAUGUAUAUUGAUCUUGUAUCUUAACCAGAAGGUCGUCACUAUA | 26.3 | 23.4 |  |  |
| UAUAUAUAGUAAGGAUAUGUAAAUAUUUUAUAAACAGAAGGUACUGACAUGAGGAUCACCCAUGUUUUAGUGUGGGCAUGUAGA | 79.2 | 139 |  |  |
| UAUAUAUAGUAAGGAUAUGUAUUAAUUGUAUAAACAGAAGGUACUGACAUGAGGAUCACCCAUGUUUUAGUGUGGGCAUGUAGA | 91.3 | 149 |  |  |
| UAUAUUUUUAUAGGAUAUGGAUAUGAUGCAUAUCCAGAAGGGUGAUUAUAAUAUAAUCUAUACAUGAGGAUCACCCAUGUUUAU |  |  | 242 | 72 |
| UAUCUAUUUAUGGGAUUAGAAUAUGAGGAUAUCAUUUAUUUAUACAUGAGGAUCACCCAUGUUACUGAGAAGGCAUAUUUAAUA |  |  | 13.4 | 7.47 |
| UAUCUAUUUAUGGGAUUAGAUUAUGAGGAUAUCAUUUUUUUAUACAUGAGGAUCACCCAUGUUUCUGAGAAGGCAUAUUUAAUA |  |  | 22.2 | 8.12 |
| UAUGAGCGAGGAUAUGCUUGGGACUGUCGGAAUGUGGCGGGACAUGAGGAUCACCCAUGUAGAAGGCGCGAGCG | 95.1 | 212 |  |  |
| UAUGAUUGAGGAUAUUGUACUGCUGACAUGAGGAUCACCCAUGUAUGCUAACUCGGCCGUCGAGAAGGCAAUUAUG | 141 | 51 |  |  |
